Measurements: ChEMBL document CHEMBL1125548, “Synthesis and pharmacological studies of N-substituted 6-[(2-aminoethyl)amino]-1,3-dimethyl-2,4(1H,3H)-pyrimidinediones, novel class III antiarrhythmic agents” (1992)

Columns and labels:
Canis familiaris [1] = assay: Concentration required for 50% inhibition of tachycardia induced by isoproterenol (0.5ug/mL, iv) in anesthetized dog; type: functional; conditions: Canis lupus familiaris, read-out: ID50 (the source's name)
Canis familiaris [2] = assay: The percentage change of the duration of action potential at 75% repolarization was measured before and after the administration at 3.0 ug/mL; type: functional, Canis lupus familiaris
Summary of the method: (§1)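 Canine right-ventricular Purkinje fibers (mongrel dogs 7–11 kg, thiopental-anesthetized) superfused with Tyrode's (pH 7.5, 36 °C, gassed 95% O2/5% CO2). Compounds diluted from 1 mM water stock and added cumulatively. Readings taken 20 min after solution exchange. Result given as percent change in action potential duration.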

Canis familiaris [3] = assay: The percentage change of the duration of action potential at 75% repolarization was measured before and after the administration at 1.0 ug/mL; type: functional, Canis lupus familiaris; summary of the method: as §1
Canis familiaris [4] = assay: The prolongation effect of the atrial and ventricular effective refractory period was measured before and after the administration at 0.3 mg/kg; type: functional, Canis lupus familiaris, Cardiac atrium
Summary of the method: (§2)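 In vivo, mongrel dogs of either sex (7–13 kg), anesthetized with pentobarbital sodium 30 mg/kg iv. Left femoral artery cannulated for arterial pressure, femoral vein for drug dosing. Effective refractory period measured before and after administration.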

Canis familiaris [5] = assay: The prolongation effect of the atrial and ventricular effective refractory period was measured before and after the administration at 0.1 mg/kg; type: functional, Canis lupus familiaris, Cardiac atrium; conditions: dose 1.0 mg/kg; in the assay text read “1.0 mg/kg” for “0.1 mg/kg”; summary of the method: as §2
Canis familiaris [6] = assay: The prolongation effect of the atrial and ventricular effective refractory period was measured before and after the administration at 3 mg/kg; type: functional, Canis lupus familiaris, Cardiac atrium; summary of the method: as §2
Canis familiaris [7] = assay: Percentage change of the duration of action potential at 75% repolarization was measured before and after the administration at 10.0 ug/mL; type: functional, Canis lupus familiaris; summary of the method: as §1
Canis familiaris [8] = assay: The prolongation effect of the atrial and ventricular effective refractory period was measured before and after the administration at 1.0 mg/kg
Canis familiaris [9] = assay: The percentage change in the effective refractory period was measured before and after the administration at 0.1 mg/kg; type: functional, Canis lupus familiaris; conditions: dose 1.0 mg/kg; in the assay text read “1.0 mg/kg” for “0.1 mg/kg”; summary of the method: as §2
Canis familiaris [10] = assay: The prolongation effect of the atrial and ventricular effective refractory period was measured before and after the administration at 1 mg/kg; type: functional, Canis lupus familiaris, Cardiac atrium; summary of the method: as §2
Canis familiaris [11] = assay: The prolongation effect of the atrial and ventricular effective refractory period was measured before and after the administration at 0.3 mg/kg

SMILES: Cl.Cl.Cn1c(N2CCN(CC(O)COc3ccccc3)CC2)cc(=O)n(C)c1=O (stereo not drawn)
- ED50 (Canis familiaris [1]): > 5 mg/kg
- APD75 (Canis familiaris [2]): 13.7%
- APD75 (Canis familiaris [3]): 3.5%

SMILES: CNS(=O)(=O)c1ccc(OCCCN2CCN(c3cc(=O)n(C)c(=O)n3C)CC2)cc1.Cl
- APD75 (Canis familiaris [2]): 0%

SMILES: Cl.Cn1c(N2CCN(CCCOc3ccc(Cl)cc3)CC2)cc(=O)n(C)c1=O
- APD75 (Canis familiaris [2]): 25%
- APD75 (Canis familiaris [3]): 14%
- ERP (Canis familiaris [4]): 6.3%
- ERP (Canis familiaris [5]): 13%
- ERP (Canis familiaris [6]): 24.3%

SMILES: CCO.Cn1c(NCCNCC(O)COc2ccccc2)cc(=O)n(C)c1=O (stereo not drawn)
- ED50 (Canis familiaris [1]): 0.01 mg/kg
- APD75 (Canis familiaris [2]): 6.9%
- APD75 (Canis familiaris [7]): 10.1%

SMILES: CSc1ccc(OCCCN2CCN(c3cc(=O)n(C)c(=O)n3C)CC2)cc1.Cl
- APD75 (Canis familiaris [2]): 13%
- ERP (Canis familiaris [8]): 7.7%
- APD75 (Canis familiaris [3]): 4%
- ERP (Canis familiaris [4]): 0%
- APD75 (Canis familiaris [7]): 25%
- ERP (Canis familiaris [6]): 15.4%

SMILES: CCN(CCCc1ccc([N+](=O)[O-])cc1)CCNc1cc(=O)n(C)c(=O)n1C.Cl
- APD75 (Canis familiaris [2]): 16%
- APD75 (Canis familiaris [3]): 11%

SMILES: Cl.Cn1c(N2CCN(CCCOc3ccccc3[N+](=O)[O-])CC2)cc(=O)n(C)c1=O
- APD75 (Canis familiaris [2]): 18%
- ERP (Canis familiaris [9]): 6.8%
- APD75 (Canis familiaris [7]): 39%

SMILES: Cn1c(NCCNCCCc2ccc([N+](=O)[O-])cc2)cc(=O)n(C)c1=O.O=C(O)C(=O)O
- APD75 (Canis familiaris [2]): 12%
- APD75 (Canis familiaris [3]): 9%
- APD75 (Canis familiaris [7]): 16%

SMILES: Cl.Cn1c(N2CCN(CCCOc3cccc(Cl)c3)CC2)cc(=O)n(C)c1=O
- APD75 (Canis familiaris [2]): 6%
- APD75 (Canis familiaris [7]): 7%

SMILES: Cn1c(N2CCN(Cc3ccc([N+](=O)[O-])cc3)CC2)cc(=O)n(C)c1=O.O=C(O)C(=O)O
- APD75 (Canis familiaris [2]): 7%
- APD75 (Canis familiaris [3]): 3%
- ERP (Canis familiaris [10]): 0%
- ERP (Canis familiaris [4]): 0%
- APD75 (Canis familiaris [7]): 11%
- ERP (Canis familiaris [6]): 7%

SMILES: CO.Cl.Cn1c(N2CCN(CCCOc3cccc([N+](=O)[O-])c3)CC2)cc(=O)n(C)c1=O
- APD75 (Canis familiaris [2]): 34%
- APD75 (Canis familiaris [3]): 15%
- ERP (Canis familiaris [5]): 7%

SMILES: Cn1c(N2CCN(CCCc3ccc([N+](=O)[O-])cc3)CC2)cc(=O)n(C)c1=O.O=C(O)C(=O)O
- APD75 (Canis familiaris [2]): 22%
- APD75 (Canis familiaris [3]): 17%
- APD75 (Canis familiaris [7]): 31%
- ERP (Canis familiaris [11]): 14.3%

SMILES: Cn1c(NCCNCC(O)COc2ccccc2F)cc(=O)n(C)c1=O (stereo not drawn)
- ED50 (Canis familiaris [1]): 0.003 mg/kg
- APD75 (Canis familiaris [2]): 8.3%
- APD75 (Canis familiaris [3]): 4.1%
- APD75 (Canis familiaris [7]): 15.6%

SMILES: Cn1c(NCCNCCCOc2ccccc2)cc(=O)n(C)c1=O
- ED50 (Canis familiaris [1]): 0.1 mg/kg
- APD75 (Canis familiaris [2]): 11.9%
- APD75 (Canis familiaris [3]): 4%
